Laboratory results published in ChEMBL document CHEMBL1687778, “Genetic determinants involved in the susceptibility of Pseudomonas aeruginosa to beta-lactam antibiotics” (2010).
Converted amounts (≈) assume the structure as drawn.

Legend:
Assay type in all cases: functional
Pseudomonas aeruginosa [1] = assay: Antimicrobial activity against Pseudomonas aeruginosa PA14 PA4550 harboring fimU mutant gene by Etest method
How it was run: (§1)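 Etest MIC. Overnight LB cultures at 37°C were diluted in sterile 0.85% NaCl to about 1 × 10^7 CFU/ml. 100 µl was spread on Mueller-Hinton agar, one strip was placed per plate, and plates were incubated at 37°C for 18 h. Equal cell numbers were seeded per plate, and results were verified in triplicate. PA14 wild type was included in each set as a susceptibility control.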

Pseudomonas aeruginosa [2] = assay: Antimicrobial activity against Pseudomonas aeruginosa PA14 PA5005 harboring mutation in putative carbamoyltransferase by Etest method; how it was run: as §1
Pseudomonas aeruginosa [3] = assay: Antimicrobial activity against Pseudomonas aeruginosa PA14 PA5000 harboring wapR mutant gene by Etest method; how it was run: as §1
Pseudomonas aeruginosa [4] = assay: Antimicrobial activity against Pseudomonas aeruginosa PA14 PA3520 harboring mutation in putative periplasmic metal-binding protein by Etest method; how it was run: as §1
Pseudomonas aeruginosa [5] = assay: Antimicrobial activity against Pseudomonas aeruginosa PA14 PA2487 harboring mutation in hypothetical protein by Etest method
How it was run: (§2)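 Overnight LB cultures (37°C) diluted in sterile 0.85% NaCl to about 1 × 10^7 CFU/ml. 100 µl spread on Mueller-Hinton agar, one Etest strip per plate, 18 h at 37°C. Ceftazidime, imipenem and meropenem tested. Wild-type PA14 plate included in each set. Each mutant verified in triplicate.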

Pseudomonas aeruginosa [6] = assay: Antimicrobial activity against Pseudomonas aeruginosa PA14 PA3259 harboring mutation in conserved hypothetical protein by Etest method; how it was run: as §1
Pseudomonas aeruginosa [7] = assay: Antimicrobial activity against Pseudomonas aeruginosa PA14 PA2621 harboring clpS mutant gene by Etest method; how it was run: as §2
Pseudomonas aeruginosa [8] = assay: Antimicrobial activity against Pseudomonas aeruginosa PA14 PA4007 harboring proA mutant gene by Etest method; how it was run: as §1
Pseudomonas aeruginosa [9] = assay: Antimicrobial activity against Pseudomonas aeruginosa PA14 PA14_07490/07510 harboring mutation in intergenic region by Etest method; how it was run: as §2
Pseudomonas aeruginosa [10] = assay: Antimicrobial activity against Pseudomonas aeruginosa PA14 PA5366 harboring pstB mutant gene by Etest method; how it was run: as §1
Pseudomonas aeruginosa [11] = assay: Antimicrobial activity against Pseudomonas aeruginosa PA14 PA3141 harboring wbpM mutant gene by Etest method; how it was run: as §2
Pseudomonas aeruginosa [12] = assay: Antimicrobial activity against Pseudomonas aeruginosa PA14 PA1553 harboring mutation in putative cytochrome c oxidase, cbb3 type, subunit II by Etest method; how it was run: as §2
Pseudomonas aeruginosa [13] = assay: Antimicrobial activity against Pseudomonas aeruginosa PA14 PA0401 harboring mutation in Noncatalytic dihydroorotase-like protein by Etest method; how it was run: as §2
Pseudomonas aeruginosa [14] = assay: Antimicrobial activity against Pseudomonas aeruginosa PA14 PA4748 harboring tpiA mutant gene by Etest method; how it was run: as §1
Pseudomonas aeruginosa [15] = assay: Antimicrobial activity against Pseudomonas aeruginosa PA14 PA3704 harboring wspE mutant gene by Etest method; how it was run: as §1
Pseudomonas aeruginosa [16] = assay: Antimicrobial activity against Pseudomonas aeruginosa PA14 PA2023 harboring galU mutant gene by Etest method; how it was run: as §2
Pseudomonas aeruginosa [17] = assay: Antimicrobial activity against Pseudomonas aeruginosa PA14 PA1011 harboring mutation in putative lipoprotein by Etest method; how it was run: as §2
Pseudomonas aeruginosa [18] = assay: Antimicrobial activity against Pseudomonas aeruginosa PA14 PA3433 harboring mutation in putative transcriptional regulator, LysR family by Etest method; how it was run: as §1
Pseudomonas aeruginosa [19] = assay: Antimicrobial activity against Pseudomonas aeruginosa PA14 PA2970 harboring rpmF mutant gene by Etest method; how it was run: as §2
Pseudomonas aeruginosa [20] = assay: Antimicrobial activity against Pseudomonas aeruginosa PA14 PA4527 harboring pilC mutant gene by Etest method; how it was run: as §1
Pseudomonas aeruginosa [21] = assay: Antimicrobial activity against Pseudomonas aeruginosa PA14 PA4753 harboring mutation in putative RNA-binding protein by Etest method; how it was run: as §1
Pseudomonas aeruginosa [22] = assay: Antimicrobial activity against Pseudomonas aeruginosa PA14 PA5038 harboring aroB mutant gene by Etest method; how it was run: as §1
Pseudomonas aeruginosa [23] = assay: Antimicrobial activity against Pseudomonas aeruginosa PA14 PA0011 harboring mutation in putative 2-OH-lauroyltransferase by Etest method; how it was run: as §2
Pseudomonas aeruginosa [24] = assay: Antimicrobial activity against Pseudomonas aeruginosa PA14 PA0908 harboring mutation in hypothetical protein by Etest method; how it was run: as §2
Pseudomonas aeruginosa [25] = assay: Antimicrobial activity against Pseudomonas aeruginosa PA14 PA0402 harboring pyrB mutant gene by Etest method; how it was run: as §2
Pseudomonas aeruginosa [26] = assay: Antimicrobial activity against Pseudomonas aeruginosa PA14 PA3649 harboring mutation in putative membrane-associated zinc metalloprotease by Etest method; how it was run: as §1
Pseudomonas aeruginosa [27] = assay: Antimicrobial activity against Pseudomonas aeruginosa PA14 PA4005 harboring mutation in conserved hypothetical protein by Etest method; how it was run: as §1
Pseudomonas aeruginosa [28] = assay: Antimicrobial activity against Pseudomonas aeruginosa PA14 PA5130 harboring mutation in putative rhodanese-like domain protein by Etest method; how it was run: as §1
Pseudomonas aeruginosa [29] = assay: Antimicrobial activity against Pseudomonas aeruginosa PA14 PA0427 harboring oprM mutant gene by Etest method; how it was run: as §2
Pseudomonas aeruginosa [30] = assay: Antimicrobial activity against Pseudomonas aeruginosa PA14 PA4946 harboring mutL mutant gene by Etest method; how it was run: as §1
Pseudomonas aeruginosa [31] = assay: Antimicrobial activity against Pseudomonas aeruginosa PA14 PA3620 harboring mutS mutant gene by Etest method; how it was run: as §1
Pseudomonas aeruginosa [32] = assay: Antimicrobial activity against Pseudomonas aeruginosa PA14 PA4459 harboring mutation in Conserved hypothetical protein by Etest method; how it was run: as §1
Pseudomonas aeruginosa [33] = assay: Antimicrobial activity against Pseudomonas aeruginosa PA14 PA2963 harboring mutation in putative aminodeoxychorismate lyase by Etest method; how it was run: as §2
Pseudomonas aeruginosa [34] = assay: Antimicrobial activity against Pseudomonas aeruginosa PA14 PA3800 harboring mutation in conserved hypothetical protein by Etest method; how it was run: as §1
Pseudomonas aeruginosa [35] = assay: Antimicrobial activity against wild type Pseudomonas aeruginosa PA14 by Etest method; how it was run: as §1
Pseudomonas aeruginosa [36] = assay: Antimicrobial activity against Pseudomonas aeruginosa PA14 PA0764 harboring mucB mutant gene by Etest method; how it was run: as §2
Pseudomonas aeruginosa [37] = assay: Antimicrobial activity against Pseudomonas aeruginosa PA14 PA5001 harboring mutation in conserved hypothetical protein by Etest method; how it was run: as §1
Pseudomonas aeruginosa [38] = assay: Antimicrobial activity against Pseudomonas aeruginosa PA14 PA0766 harboring mucD mutant gene by Etest method; how it was run: as §2
Pseudomonas aeruginosa [39] = assay: Antimicrobial activity against Pseudomonas aeruginosa PA14 PA2128 harboring cupA1 mutant gene by Etest method; how it was run: as §2
Pseudomonas aeruginosa [40] = assay: Antimicrobial activity against Pseudomonas aeruginosa PA14 PA3818 harboring suhB mutant gene by Etest method; how it was run: as §1
Pseudomonas aeruginosa [41] = assay: Antimicrobial activity against Pseudomonas aeruginosa PA14 PA5002 harboring mutation in hypothetical protein by Etest method; how it was run: as §1
Pseudomonas aeruginosa [42] = assay: Antimicrobial activity against Pseudomonas aeruginosa PA14 PA5192 harboring pckA mutant gene by Etest method; how it was run: as §1
Pseudomonas aeruginosa [43] = assay: Antimicrobial activity against Pseudomonas aeruginosa PA14 PA4402 harboring argJ mutant gene by Etest method; how it was run: as §1
Pseudomonas aeruginosa [44] = assay: Antimicrobial activity against Pseudomonas aeruginosa PA14 PA5288 harboring glnK mutant gene by Etest method; how it was run: as §1
Pseudomonas aeruginosa [45] = assay: Antimicrobial activity against Pseudomonas aeruginosa PA14 PA14_43090 harboring mutation in hypothetical protein by Etest method; how it was run: as §2
Pseudomonas aeruginosa [46] = assay: Antimicrobial activity against Pseudomonas aeruginosa PA14 PA3978 harboring mutation in hypothetical protein by Etest method; how it was run: as §1
Pseudomonas aeruginosa [47] = assay: Antimicrobial activity against Pseudomonas aeruginosa PA14 PA0503 harboring mutation in Putative biotin synthesis protein BioC by Etest method; how it was run: as §2
Pseudomonas aeruginosa [48] = assay: Antimicrobial activity against Pseudomonas aeruginosa PA14 PA0958 harboring oprD mutant gene by Etest method; how it was run: as §2

SMILES: CC(C)(O/N=C(\C(=O)N[C@@H]1C(=O)N2C(C(=O)[O-])=C(C[n+]3ccccc3)CS[C@H]12)c1csc(N)n1)C(=O)O [CEFTAZIDIME]
- MIC (Pseudomonas aeruginosa [1]): 2 µg/mL (≈ 3.66 µM)
- MIC (Pseudomonas aeruginosa [2]): 3 µg/mL (≈ 5.49 µM)
- MIC (Pseudomonas aeruginosa [3]): 4 µg/mL (≈ 7.32 µM)
- MIC (Pseudomonas aeruginosa [4]): 1.5 µg/mL (≈ 2.74 µM)
- MIC (Pseudomonas aeruginosa [5]): 2 µg/mL (≈ 3.66 µM)
- MIC (Pseudomonas aeruginosa [6]): 1.5 µg/mL (≈ 2.74 µM)
- MIC (Pseudomonas aeruginosa [7]): 4 µg/mL (≈ 7.32 µM)
- MIC (Pseudomonas aeruginosa [8]): 0.75 µg/mL (≈ 1.37 µM)
- MIC (Pseudomonas aeruginosa [9]): 0.5 µg/mL (≈ 0.915 µM)
- MIC (Pseudomonas aeruginosa [10]): 0.75 µg/mL (≈ 1.37 µM)
- MIC (Pseudomonas aeruginosa [11]): 2 µg/mL (≈ 3.66 µM)
- MIC (Pseudomonas aeruginosa [12]): 0.75 µg/mL (≈ 1.37 µM)
- MIC (Pseudomonas aeruginosa [13]): 0.38 µg/mL (≈ 0.695 µM)
- MIC (Pseudomonas aeruginosa [14]): 1.5 µg/mL (≈ 2.74 µM)
- MIC (Pseudomonas aeruginosa [15]): 2 µg/mL (≈ 3.66 µM)
- MIC (Pseudomonas aeruginosa [16]): 3 µg/mL (≈ 5.49 µM)
- MIC (Pseudomonas aeruginosa [17]): 0.5 µg/mL (≈ 0.915 µM)
- MIC (Pseudomonas aeruginosa [18]): 0.5 µg/mL (≈ 0.915 µM)
- MIC (Pseudomonas aeruginosa [19]): 0.5 µg/mL (≈ 0.915 µM)
- MIC (Pseudomonas aeruginosa [20]): 2 µg/mL (≈ 3.66 µM)
- MIC (Pseudomonas aeruginosa [21]): 0.25 µg/mL (≈ 0.457 µM)
- MIC (Pseudomonas aeruginosa [22]): 3 µg/mL (≈ 5.49 µM)
- MIC (Pseudomonas aeruginosa [23]): 0.38 µg/mL (≈ 0.695 µM)
- MIC (Pseudomonas aeruginosa [24]): 2 µg/mL (≈ 3.66 µM)
- MIC (Pseudomonas aeruginosa [25]): 0.38 µg/mL (≈ 0.695 µM)
- MIC (Pseudomonas aeruginosa [26]): 0.5 µg/mL (≈ 0.915 µM)
- MIC (Pseudomonas aeruginosa [27]): 0.75 µg/mL (≈ 1.37 µM)
- MIC (Pseudomonas aeruginosa [28]): 0.75 µg/mL (≈ 1.37 µM)
- MIC (Pseudomonas aeruginosa [29]): 0.38 µg/mL (≈ 0.695 µM)
- MIC (Pseudomonas aeruginosa [30]): 1.5 µg/mL (≈ 2.74 µM)
- MIC (Pseudomonas aeruginosa [31]): 2 µg/mL (≈ 3.66 µM)
- MIC (Pseudomonas aeruginosa [32]): 1.5 µg/mL (≈ 2.74 µM)
- MIC (Pseudomonas aeruginosa [33]): 0.75 µg/mL (≈ 1.37 µM)
- MIC (Pseudomonas aeruginosa [34]): 0.25 µg/mL (≈ 0.457 µM)
- MIC (Pseudomonas aeruginosa [35]): 0.75 µg/mL (≈ 1.37 µM)
- MIC (Pseudomonas aeruginosa [36]): 0.75 µg/mL (≈ 1.37 µM)
- MIC (Pseudomonas aeruginosa [37]): 3 µg/mL (≈ 5.49 µM)
- MIC (Pseudomonas aeruginosa [38]): 0.38 µg/mL (≈ 0.695 µM)
- MIC (Pseudomonas aeruginosa [39]): 0.5 µg/mL (≈ 0.915 µM)
- MIC (Pseudomonas aeruginosa [40]): 0.5 µg/mL (≈ 0.915 µM)
- MIC (Pseudomonas aeruginosa [41]): 1.5 µg/mL (≈ 2.74 µM)
- MIC (Pseudomonas aeruginosa [42]): 0.5 µg/mL (≈ 0.915 µM)
- MIC (Pseudomonas aeruginosa [43]): 3 µg/mL (≈ 5.49 µM)
- MIC (Pseudomonas aeruginosa [44]): 0.5 µg/mL (≈ 0.915 µM)
- MIC (Pseudomonas aeruginosa [45]): 2 µg/mL (≈ 3.66 µM)
- MIC (Pseudomonas aeruginosa [46]): 0.75 µg/mL (≈ 1.37 µM)
- MIC (Pseudomonas aeruginosa [47]): 0.5 µg/mL (≈ 0.915 µM)
- MIC (Pseudomonas aeruginosa [48]): 0.75 µg/mL (≈ 1.37 µM)
